Assay results pooled from the literature.
Protocols differ between the studies behind these lines.
Target: Serine/threonine-protein kinase pim-3 (PIM3, Homo sapiens, UniProt Q86V86)

| SMILES | effect on | mode | technique | tested at | measurement | result |
| --- | --- | --- | --- | --- | --- | --- |
| COc1ccc2oc(-c3ccc4nc(N)oc4c3)c/c(=N\c3ccccc3NC(=O)CCN)c2c1 | binding |  |  | 1 µM | remaining binding | 110% |
| C=CC(=O)N1CCC([C@@H]2CCNc3c(C(N)=O)c(-c4ccc(Oc5ccccc5)cc4)nn32)CC1 | enzyme activity | inhibitor |  | 1 µM | inhibition | 2% |
| C[C@H]1CC[C@H](n2c3cnccc3c3cnc(Nc4ccc5c(n4)CCN(C(=O)CO)C5)nc32)CC1 | cell-free assay |  |  | 1 µM | remaining signal | 31% |
| C1=C/COCc2cc(ccc2OCCN2CCCC2)Nc2nccc(n2)-c2cccc(c2)COC/1 | binding |  |  | 0.1 µM | remaining binding | 97% |
| C#Cc1cnc(Nc2ccnc(CO)c2)nc1Nc1ccccc1S(C)(=O)=NC#N (stereo not shown) | cell-free assay |  |  | 1 µM | remaining signal | 80% |
| N#Cc1ccc(NC(=O)Nc2ccccc2)cc1 | cell-free assay |  | competition with immobilised ligand | 25 µM | remaining binding | 74% |
| COc1ccc2[nH]c3c4[nH]c5ccc(OC)cc5c4c4c(c3c2c1)C(=O)NC4=O | binding |  |  | 1 µM | remaining binding | 2.6% |
| CCCCC(=O)Nc1ccc(-c2ccc3ncn(CCC)c(=O)c3c2)cn1 | binding |  | competition with immobilised ligand | 0.5 µM | remaining binding | 93% |
| CC(C)S(=O)(=O)c1ccc2nccc(Nc3ccc4sc(C5CCCC5)nc4c3)c2c1 | enzyme activity | inhibitor |  | 1 µM | activity vs control | 104% |
| C=CC(=O)N1CCC[C@@H](n2nc(-c3ccc(Oc4ccccc4)cc3)c3c(N)ncnc32)C1 | enzyme activity | inhibitor |  | 1 µM | inhibition | 0% |
